Publication PMC5743405 (International Journal of Oncology, 2017)

What was measured:
DRD5 = test: PathHunter β-arrestin; assay type: cell-based; conditions: 6 μM
Procedure, shortened: (§1)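 Engineered cells express the receptor fused to one β-galactosidase fragment (ED) and β-arrestin fused to the complementing fragment (EA). Receptor activation recruits β-arrestin, which restores enzyme activity, and this is read by chemiluminescence (RLU). Agonist % activity is 100% × (test − vehicle)/(maximal control ligand − vehicle). Antagonist mode is challenged with an EC80 control agonist, and % inhibition is 100% × (1 − (test − vehicle)/(EC80 − vehicle)). Hits require >30% activity or >35% inhibition, plus a 3×SD RLU margin.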

nuclear receptor = test: PathHunter NHR assays, nhrMAX panel, antagonist mode; assay type: cell-based; conditions: summary of Table IV
Procedure, shortened: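 Enzyme fragment complementation: NHR nuclear recruitment of a co-activator peptide fusion restores β-galactosidase, read by chemiluminescence. Test compound preincubated 1 h before agonist challenge. % inhibition = 100 × (1 − (test − vehicle RLU)/(EC80 control − vehicle RLU)). Hit requires >35% inhibition and mean RLU below EC80 RLU − 3 × EC80 SD.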

C5AR1 = test: PathHunter β-arrestin; assay type: cell-based; conditions: antagonist mode, 6 μM
Procedure, shortened: (§2)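 β-Arrestin recruitment assay: the enzyme acceptor is fused to β-arrestin and the ED fragment to the GPCR. Recruitment restores β-galactosidase, read by chemiluminescence. % activity = 100% × (test − vehicle)/(max control ligand − vehicle). % inhibition = 100% × (1 − (test − vehicle)/(EC80 control − vehicle)). An agonist hit needs >30% activity and RLU > baseline + 3×SD. An antagonist hit needs >35% inhibition and RLU < EC80 RLU − 3×SD.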

HRH1 = test: PathHunter β-arrestin; assay type: cell-based; conditions: agonist mode, 6 μM
Procedure, shortened: (§3)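 Vendor-run (DiscoveRx) PathHunter enzyme fragment complementation. β-Arrestin carries the EA fragment and the receptor carries ED; recruitment restores β-gal activity, read by chemiluminescence (RLU). Agonist % activity = vehicle-subtracted RLU relative to max control ligand (gpcrMAX) or to vehicle (orphanMAX). Antagonist % inhibition = 100% × (1 − vehicle-subtracted sample RLU / vehicle-subtracted EC80 agonist control RLU).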

PPYR1 = test: PathHunter β-arrestin; assay type: cell-based; conditions: antagonist mode, 6 μM
ADRB1 = test: PathHunter β-arrestin; assay type: cell-based; conditions: 6 μM
Procedure, shortened: as §2

CALCR = test: PathHunter β-arrestin; assay type: cell-based; conditions: 6 μM
Procedure, shortened: as §2

TICAM2 (TRAM) = test: western blot, JJ012 cells; assay type: cell-based, human; conditions: vs untreated control, overnight incubation
OPRK1 = test: PathHunter β-arrestin; assay type: cell-based; conditions: antagonist mode, 6 μM
Procedure, shortened: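 GPCR-ED fusion and β-arrestin-EA fusion; arrestin recruitment restores β-galactosidase, read by chemiluminescence. Antagonist mode uses EC80 agonist challenge. % inhibition = 100 × (1 − (test − vehicle RLU)/(EC80 control − vehicle RLU)). Hit requires >35% inhibition and mean RLU below EC80 RLU − 3 × EC80 SD.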

GALR2 = test: PathHunter β-arrestin; assay type: cell-based; conditions: agonist mode, 6 μM
Procedure, shortened: as §1

TLR9 = test: western blot, JJ012 cells; assay type: cell-based, human; conditions: vs untreated control, overnight incubation
SSTR5 = test: PathHunter β-arrestin; assay type: cell-based; conditions: agonist mode, 6 μM
LHCGR = test: PathHunter β-arrestin; assay type: cell-based; conditions: antagonist mode, 6 μM
Procedure, shortened: as §3

NPBWR2 = test: PathHunter β-arrestin; assay type: cell-based; conditions: 6 μM
Procedure, shortened: as §3

TLR1 = test: RT2 qPCR primer assay, JJ012 cells; assay type: cell-based, human
Procedure, shortened: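 RNA was extracted, checked by spectrophotometry and reverse-transcribed. Custom RT2 SYBR-Green primer assays were run on three samples in technical triplicate. Ct was normalised to mean GAPDH/ACTB, ΔΔCt taken versus control, and fold change = 2^−ΔΔCt.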

HRH4 = test: PathHunter β-arrestin; assay type: cell-based; conditions: antagonist mode, 6 μM
Procedure, shortened: as §3

SSTR1 = test: PathHunter β-arrestin; assay type: cell-based; conditions: agonist mode, 6 μM
HRH3 = test: PathHunter β-arrestin; assay type: cell-based; conditions: 6 μM
Procedure, shortened: as §3

MUC5B = test: TriCEPS ligand-receptor capture; assay type: binding, human; conditions: 10 μg/ml PRP-1
AVPR1B = test: PathHunter β-arrestin; assay type: cell-based; conditions: antagonist mode, 6 μM
Procedure, shortened: as §2

CHRM3 = test: PathHunter β-arrestin; assay type: cell-based; conditions: 6 μM
Procedure, shortened: as §1

PTHR1 = test: PathHunter β-arrestin; assay type: cell-based; conditions: 6 μM
Procedure, shortened: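 β-Arrestin recruitment to GPCR read by β-galactosidase fragment complementation and chemiluminescence. Agonist: % = 100 × (test − vehicle)/(max control ligand − vehicle), hit at >30% and RLU > baseline + 3 SD. Antagonist, against EC80 agonist: % inhibition = 100 × (1 − (test − vehicle)/(EC80 − vehicle)), hit at >35% and RLU < EC80 − 3 SD.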

PRLHR = test: PathHunter β-arrestin; assay type: cell-based; conditions: antagonist mode, 6 μM
CCKBR = test: PathHunter β-arrestin; assay type: cell-based; conditions: antagonist mode, 6 μM
Procedure, shortened: as §2

P2RY4 = test: PathHunter β-arrestin; assay type: cell-based; conditions: agonist mode, 6 μM
CRTH2 = test: PathHunter β-arrestin; assay type: cell-based; conditions: antagonist mode, 6 μM
Procedure, shortened: as §1

GPR119 = test: PathHunter β-arrestin; assay type: cell-based; conditions: 6 μM
Procedure, shortened: as §3

CNR1 = test: PathHunter β-arrestin; assay type: cell-based; conditions: antagonist mode, 6 μM
Procedure, shortened: as §1

EDG4 = test: PathHunter β-arrestin; assay type: cell-based; conditions: antagonist mode, 6 μM
Procedure, shortened: as §1

miR-302C = conditions: human chondrosarcoma; targets Nanog, c-Myc and Bmi1 also; ref [10]; cited from earlier work
CMKLR1 = test: PathHunter β-arrestin; assay type: cell-based; conditions: antagonist mode, 6 μM
Procedure, shortened: as §1

FFAR1 = test: PathHunter β-arrestin; assay type: cell-based; conditions: agonist mode, 6 μM
Procedure, shortened: as §1

Substance: Proline rich polypeptide 1 [PRP-1]
- % Activity (DRD5; agonist mode): 1%
- % Inhibition (DRD5; antagonist mode): −8%
- nuclear receptor antagonism (nuclear receptor): neither that this peptide was agonist for orphan receptors (Table III) or agonist/antagonist for nuclear receptor
- % Inhibition (C5AR1): 3%
- % Activity (HRH1): 1%
- % Inhibition (PPYR1): −4%
- % Activity (ADRB1; agonist mode): 1%
- % Inhibition (ADRB1; antagonist mode): −5%
- % Activity (CALCR; agonist mode): 1%
- % Inhibition (CALCR; antagonist mode): 1%
- protein expression (TICAM2 (TRAM)): upregulated in dose-dependent manner
- % Inhibition (OPRK1): −12%
- % Activity (GALR2): 1%
- protein expression (TLR9): no indication of PRP-1 effect
- % Activity (SSTR5): 1%
- % Inhibition (LHCGR): −15%
- % Activity (NPBWR2; agonist mode): 1%
- % Inhibition (NPBWR2; antagonist mode): −3%
- gene expression (TLR1; 10 μg/ml PRP-1, heat map, average Ct, technical triplicates): well expressed
- fold change (∆Ct) (TLR1; qRT-PCR): did not report significant fold change
- % Inhibition (HRH4): −9%
- % Activity (SSTR1): −3%
- % Activity (HRH3; agonist mode): 2%
- % Inhibition (HRH3; antagonist mode): −6%
- binding partner detection (MUC5B): detected MUC5B as binding partner with 10 μg/ml PRP-1 treatment
- % Inhibition (AVPR1B): −2%
- % Activity (CHRM3; agonist mode): 2%
- % Inhibition (CHRM3; antagonist mode): −6%
- % Activity (PTHR1; agonist mode): 1%
- % Inhibition (PTHR1; antagonist mode): −2%
- % Inhibition (PRLHR): −3%
- % Inhibition (CCKBR): −3%
- % Activity (P2RY4): −1%
- % Inhibition (CRTH2): −8%
- % Activity (GPR119; agonist mode): 3%
- % Inhibition (GPR119; antagonist mode): −1%
- % Inhibition (CNR1): 2%
- % Inhibition (EDG4): 5%
- miR-302c expression (miR-302C): epigenetically downregulates
- % Inhibition (CMKLR1): −2%
- % Activity (FFAR1): 3%
